Measurements of several laboratories.
Lines come from different studies, so protocols differ.
AMY2: Pancreatic alpha-amylase (AMY2, Sus scrofa, UniProt P00690)
D14: D14 (Arabidopsis thaliana, UniProt Q9SQR3)

| SMILES | target | assay | conditions | quantity | result |
| --- | --- | --- | --- | --- | --- |
| O=c1c(O)c(-c2ccc(O)cc2O)oc2cc(O)cc(O)c12 | AMY2 | enzyme activity, inhibitor | 50 µM, 30 min | inhibition | 55.1% |
| CC1=C(/C=C/C(C)=C/C=O)C(C)(C)CCC1 | D14 | thermal stability, DSF | 50 µM | ΔTm | -3.82 °C |
| C#Cc1cc(-c2cc(Nc3nc(N[C@@H](C)c4ccc(F)cn4)ncc3Cl)n[nH]2)ccc1C=O | Ribosomal protein S6 kinase alpha-1 (RPS6KA1, Homo sapiens, UniProt Q15418) | enzyme activity, inhibitor | 0.2 µM | inhibition | 56.8% |
| Cc1cc(O)c(-c2ccc([C@@H](C)CN(C)C)cc2)c2c1[nH]c(=O)c1sccc12 | Eukaryotic translation initiation factor 2-alpha kinase 3 (EIF2AK3, Homo sapiens, UniProt Q9NZJ5) | enzyme activity, inhibitor | 0.1 µM | inhibition | -7.06% |
| CCCCC(=O)Nc1ccc(-c2ccc3ncn(CCC)c(=O)c3c2)cn1 | Tyrosine-protein kinase Fer (FER, Homo sapiens, UniProt P16591) | binding, competition with immobilised ligand | 0.5 µM | remaining binding | 100% |
| O=c1cc(-c2ccc(O)cc2)oc2cc(O)cc(O)c12 | AMY2 | enzyme activity, inhibitor | 50 µM | inhibition | 87.5% |
| COc1ccc2oc(-c3ccc4nc(N)oc4c3)c/c(=N\c3ccccc3NC(=O)CCN)c2c1 | Receptor-interacting serine/threonine-protein kinase 1 (RIPK1, Homo sapiens, UniProt Q13546) | binding | 1 µM | remaining binding | 110% |
| CC1=CC(O/C=C2/C(=O)OC3c4ccccc4CC23)OC1=O (racemic) | D14 | thermal stability | 50 µM | ΔTm | -7.73 °C |
| Cc1cc(S(=O)(=O)N[C@H]2CC[C@H](CN3CCN(c4ccc(C5CCC(=O)NC5=O)cc4F)CC3)CC2)ccc1Nc1ncc(C(F)(F)F)c(N2CCC[C@](C)(O)C2)n1 (stereo partly drawn) | Cyclin-dependent kinase 4, with cyclin D1 (CDK4, Homo sapiens, UniProt P11802) | binding, competition with immobilised ligand | 1 µM | remaining binding | 75% |
| O=c1cc(-c2ccccc2)oc2cc(O)cc(O)c12 | AMY2 | enzyme activity, inhibitor | 50 µM, 30 min | inhibition | 22.3% |
| CC(=O)/C=C/C=C(C)/C=C/C1=C(C)CC(O)CC1(C)C (stereo in doubt) | D14 | thermal stability, DSF | 1 µM | ΔTm | 0.09 °C |
| COc1ccc([C@@H]2CC(=O)c3c(O)cc(O)cc3O2)cc1O | AMY2 | enzyme activity, inhibitor | 50 µM, 30 min | inhibition | 30.3% |
| CC1=C(/C=C/C(C)=C/C=O)C(C)(C)C[C@H](O)C1 | D14 | thermal stability, DSF | 1 µM | ΔTm | 0.28 °C |
| O=c1c(O)c(-c2ccc(O)cc2)oc2cc(O)cc(O)c12 | AMY2 | enzyme activity, inhibitor | 50 µM, 30 min | inhibition | 88.9% |
| C1=C/COCc2cc(ccc2OCCN2CCCC2)Nc2nccc(n2)-c2cccc(c2)COC/1 | Myosin-IIIb (MYO3B, Homo sapiens, UniProt Q8WXR4) | binding | 0.1 µM | remaining binding | 100% |
